ChEMBL document CHEMBL3286396, “Discovery and Synthesis of C-Nucleosides as Potential New Anti-HCV Agents” (ACS Med Chem Lett, 2014)

Columns and labels:
[1] = target: T1, DNA polymerase alpha catalytic subunit (Homo sapiens, UniProt P09884); experiment: Inhibition of human DNA polymerase alpha
T1 sequence (P09884 whole entry): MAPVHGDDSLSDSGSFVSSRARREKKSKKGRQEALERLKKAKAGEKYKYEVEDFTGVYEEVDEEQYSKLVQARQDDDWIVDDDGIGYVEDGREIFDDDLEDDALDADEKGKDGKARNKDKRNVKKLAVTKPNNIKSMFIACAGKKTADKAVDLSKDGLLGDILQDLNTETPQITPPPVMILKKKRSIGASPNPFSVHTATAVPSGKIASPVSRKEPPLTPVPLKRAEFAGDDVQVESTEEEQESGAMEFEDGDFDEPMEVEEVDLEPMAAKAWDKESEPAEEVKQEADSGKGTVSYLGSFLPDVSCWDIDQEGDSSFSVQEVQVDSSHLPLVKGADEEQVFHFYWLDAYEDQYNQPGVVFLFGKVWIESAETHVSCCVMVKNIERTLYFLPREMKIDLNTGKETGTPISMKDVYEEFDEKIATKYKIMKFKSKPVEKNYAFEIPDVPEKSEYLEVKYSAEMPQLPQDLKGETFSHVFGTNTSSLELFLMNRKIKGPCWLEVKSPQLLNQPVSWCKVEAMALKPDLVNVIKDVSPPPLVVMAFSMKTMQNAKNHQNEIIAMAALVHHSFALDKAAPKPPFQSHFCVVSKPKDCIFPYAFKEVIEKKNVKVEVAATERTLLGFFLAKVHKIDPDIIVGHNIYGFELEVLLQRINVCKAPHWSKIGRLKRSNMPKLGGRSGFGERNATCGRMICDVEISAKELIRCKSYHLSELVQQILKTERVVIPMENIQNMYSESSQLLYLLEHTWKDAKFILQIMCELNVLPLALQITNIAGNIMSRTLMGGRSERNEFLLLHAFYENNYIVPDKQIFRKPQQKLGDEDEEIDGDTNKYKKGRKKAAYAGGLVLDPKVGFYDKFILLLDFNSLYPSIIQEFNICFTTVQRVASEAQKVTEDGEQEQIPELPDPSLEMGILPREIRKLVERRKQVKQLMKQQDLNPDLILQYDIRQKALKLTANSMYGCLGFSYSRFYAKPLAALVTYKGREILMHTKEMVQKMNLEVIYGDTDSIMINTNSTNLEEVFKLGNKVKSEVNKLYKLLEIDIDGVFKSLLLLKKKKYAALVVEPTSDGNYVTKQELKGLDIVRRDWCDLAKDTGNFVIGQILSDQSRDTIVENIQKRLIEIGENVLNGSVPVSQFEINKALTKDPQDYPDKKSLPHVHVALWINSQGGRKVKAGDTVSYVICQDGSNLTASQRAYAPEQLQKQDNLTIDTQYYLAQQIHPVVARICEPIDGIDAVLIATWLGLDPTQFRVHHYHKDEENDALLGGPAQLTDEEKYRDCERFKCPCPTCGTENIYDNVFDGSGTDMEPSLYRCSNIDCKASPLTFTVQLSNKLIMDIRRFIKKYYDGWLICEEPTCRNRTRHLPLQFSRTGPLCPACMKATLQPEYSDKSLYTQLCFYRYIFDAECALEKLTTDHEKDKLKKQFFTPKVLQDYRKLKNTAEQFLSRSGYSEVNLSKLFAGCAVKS
Summary of the method: (§1)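 The nucleoside was tested in its triphosphate form against human DNA polymerases α, β and γ.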

DNA polymerase beta = DNA polymerase beta (Homo sapiens, UniProt P06746); experiment: Inhibition of human DNA polymerase beta; summary of the method: as §1
[2] = target: T2, DNA polymerase subunit gamma-1 (Homo sapiens, UniProt P54098); experiment: Inhibition of human DNA polymerase gamma; summary of the method: as §1
T2 sequence (P54098 whole entry): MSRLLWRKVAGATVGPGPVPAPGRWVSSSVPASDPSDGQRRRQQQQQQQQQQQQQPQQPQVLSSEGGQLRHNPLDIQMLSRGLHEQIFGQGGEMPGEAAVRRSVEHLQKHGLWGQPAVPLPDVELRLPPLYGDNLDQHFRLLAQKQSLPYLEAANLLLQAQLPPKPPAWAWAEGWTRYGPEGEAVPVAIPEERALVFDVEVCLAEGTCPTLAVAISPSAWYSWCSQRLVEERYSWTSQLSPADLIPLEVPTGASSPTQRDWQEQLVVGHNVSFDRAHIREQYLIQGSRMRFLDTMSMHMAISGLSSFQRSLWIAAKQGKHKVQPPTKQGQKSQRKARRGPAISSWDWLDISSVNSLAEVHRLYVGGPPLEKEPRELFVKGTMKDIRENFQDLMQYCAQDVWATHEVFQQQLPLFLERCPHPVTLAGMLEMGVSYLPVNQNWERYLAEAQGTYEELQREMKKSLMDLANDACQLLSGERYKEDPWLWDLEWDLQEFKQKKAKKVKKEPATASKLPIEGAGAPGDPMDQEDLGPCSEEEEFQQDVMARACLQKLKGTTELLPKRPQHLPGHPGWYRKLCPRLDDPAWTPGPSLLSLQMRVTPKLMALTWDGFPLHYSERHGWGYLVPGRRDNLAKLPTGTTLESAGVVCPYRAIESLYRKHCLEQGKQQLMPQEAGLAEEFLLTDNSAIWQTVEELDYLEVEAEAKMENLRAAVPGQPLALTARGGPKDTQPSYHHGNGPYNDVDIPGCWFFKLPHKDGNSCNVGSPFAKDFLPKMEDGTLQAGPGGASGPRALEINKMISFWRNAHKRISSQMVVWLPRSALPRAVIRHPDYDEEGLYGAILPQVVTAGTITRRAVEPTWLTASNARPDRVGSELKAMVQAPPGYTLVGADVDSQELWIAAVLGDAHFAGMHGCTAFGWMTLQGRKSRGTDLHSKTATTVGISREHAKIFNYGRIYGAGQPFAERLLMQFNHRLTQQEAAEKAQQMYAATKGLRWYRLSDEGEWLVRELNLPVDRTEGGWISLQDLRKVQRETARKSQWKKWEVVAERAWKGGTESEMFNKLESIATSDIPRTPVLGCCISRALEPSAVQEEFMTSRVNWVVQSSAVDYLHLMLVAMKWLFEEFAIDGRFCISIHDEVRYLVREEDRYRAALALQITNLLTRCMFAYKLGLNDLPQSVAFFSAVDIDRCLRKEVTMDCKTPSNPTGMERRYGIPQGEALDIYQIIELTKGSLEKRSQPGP

Hepatitis C virus [3] = experiment: Antiviral activity against Hepatitis C virus genotype 1b infected in human HuH7 cells assessed as inhibition of subgenomic replicon RNA replication after 72 hrs by luciferase reporter assay; assay type: functional, cell-based, Hepacivirus hominis; conditions: Huh-7, 72 h
[4] = Cytotoxicity against human HuH7 cells by MTT assay; assay type: cell-based, Huh-7
Summary of the method: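 Huh-7-derived HCV replicon cell lines were used, with MTT as the vital dye read-out.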

[5] = Inhibition of N-terminal His6-tagged Hepatitis C virus genotype 1b isolate Con1 NS5B RNA-dependent RNA polymerase activity by plate reader analysis
Hepatitis C virus [6] = experiment: Antiviral activity against Hepatitis C virus assessed as inhibition of subgenomic replicon RNA replication; assay type: functional, organism-based, Hepacivirus hominis
[7] = Inhibition of Hepatitis C virus NS5B RNA-dependent RNA polymerase activity; design: species or system Hepacivirus hominis

Row | SMILES | EC50 (Hepatitis C virus [3]) [nM] | CC50 [4] [nM] | IC50 [5] [nM] | EC50 (Hepatitis C virus [6]) [nM] | also measured
1 | C[C@@]1(O)[C@H](O)[C@@H](COP(=O)(O)OP(=O)(O)OP(=O)(O)O)O[C@H]1c1ccc2c(N)ncnn12 | – | – | – | – | IC50 [1]: > 100000 nM; IC50 (DNA polymerase beta): > 100000 nM; IC50 [2]: > 100000 nM
2 | C[C@@]1(O)[C@H](O)[C@@H](CO)O[C@H]1c1cnc2c(=O)[nH]c(N)nn12 | > 100000 | > 100000 | 310 | – | –
3 | C[C@@]1(O)[C@H](O)[C@@H](CO)O[C@H]1c1ccc2c(=O)[nH]c(N)nn12 | > 100000 | > 100000 | 210 | – | –
4 | C[C@@]1(O)[C@H](O)[C@@H](CO)O[C@H]1c1cnc2c(N)ncnn12 | 1300 | 34000 | 550 | – | –
5 | C[C@@]1(O)[C@H](O)[C@@H](CO)O[C@H]1c1cnn2c(N)ncnc12 | > 100000 | > 100000 | 33000 | – | –
6 | C[C@@]1(O)[C@H](O)[C@@H](CO)O[C@H]1n1cnc2c(=O)[nH]c(N)nc21 [2'-B-METHYL-GUANOSINE] | – | – | – | 2000 | –
7 | C[C@@]1(O)[C@H](O)[C@@H](CO)O[C@H]1n1ccc2c(O)nc(N)nc21 | – | – | – | > 50000 | –
8 | C[C@@]1(O)[C@H](O)[C@@H](CO)O[C@H]1n1ccc2c(N)ncnc21 [BETA-2'-C-METHYL-7-DEAZA-ADENOSINE] | 200 | > 100000 | 200 | 300 | IC50 [7]: 70 nM
